Measured values collected from several papers.
Compare with care: the assays were run in different laboratories. pIC50: −log10 of the molar value.
PFF0160c: Dihydroorotate dehydrogenase (quinone), mitochondrial (PFF0160c, Plasmodium falciparum, UniProt Q08210)
PPO3: PPO3 (Agaricus bisporus, UniProt C7FF04)
MEP1A: Meprin A subunit alpha (MEP1A, Homo sapiens, UniProt Q16819)
KDM1A: Lysine-specific histone demethylase 1A (KDM1A, Homo sapiens, UniProt O60341)
ARAF: Serine/threonine-protein kinase A-Raf (ARAF, Homo sapiens, UniProt P10398)
PDE5A: cGMP-specific 3',5'-cyclic phosphodiesterase (PDE5A, Homo sapiens, UniProt O76074)
HDAC2: Histone deacetylase 2 (HDAC2, Homo sapiens, UniProt Q92769)

Cc1cc(Nc2ccc(C(F)(F)F)cc2)n2nc(OCCN(C)C)nc2n1 — pIC50 (PFF0160c; enzyme activity, inhibitor): < 5.00
Cc1ccc(C(C)C)cc1NC(=O)COC(=O)c1ccc(O)cc1 — pIC50 (PPO3; enzyme activity, inhibitor): 4.75
N[C@@]1(C(=O)O)CC[C@]12CC[C@H]2C(=O)O — pIC50 (Glutamate racemase (Helicobacter pylori J99, UniProt Q9ZLT0); enzyme activity, inhibitor): 1.74
Cc1cnc(-c2ccc(-c3ccc(NC(=O)Nc4c(F)cc(F)cc4F)cc3F)c3c2C(=O)NC3)[nH]1 — pIC50 (Aurora kinase B (AURKB, Homo sapiens, UniProt Q96GD4); enzyme activity, inhibitor): 8.43
O=C(CCN(Cc1cccnc1)Cc1ccc2c(c1)OCO2)NO — pIC50 (MEP1A; enzyme activity, inhibitor): 6.33
Nc1nc(N)c(N=Nc2ccc([N+](=O)[O-])cc2)c(N)n1 — pIC50 (PPO3; enzyme activity, inhibitor, absorbance): 4.39
C#CCSc1nc(Sc2nnnn2-c2cccnc2)c2nnn(Cc3ccccc3Cl)c2n1 — pIC50 (KDM1A; enzyme activity, inhibitor, fluorescence): 6.90
Cc1ccc(C(C)C)cc1NC(=O)COC(=O)/C=C/c1ccc(O)cc1 — pIC50 (PPO3; enzyme activity, inhibitor): 5.85
CCCCc1ccc(-c2ccc(-c3cc(C(=O)O)c4cccc([N+](=O)[O-])c4n3)o2)cc1 — pIC50 (Eukaryotic initiation factor 4A-I (EIF4A1, Homo sapiens, UniProt P60842); ATPase activity, inhibitor, absorbance): 4.56
N#CC(C(=O)c1ccc(Cl)cc1Cl)=C1NC(=O)c2ccc(OCc3ccc4c(c3)OCO4)cc2N1 — pIC50 (Cytoplasmic dynein 1 heavy chain 1 (DYNC1H1, Homo sapiens, UniProt Q14204); ATPase activity, inhibitor): 3.89
O=C(CCN(Cc1ccncc1)Cc1ccc(Cl)c(O)c1F)NO — pIC50 (MEP1A; enzyme activity, inhibitor): 6.19
COc1ccc(C2=NN(C3CCCCCC3)C(=O)[C@@H]3CC=CC[C@H]23)cc1-c1ccc(C(N)=O)cc1 (relative stereo) — pIC50 (3',5'-cyclic-AMP phosphodiesterase 4A (PDE4A, Homo sapiens, UniProt P27815); enzyme activity, inhibitor): 6.60
Cc1cc(Nc2ccc(Cl)cc2)n2nc(OCCN)nc2n1 — pIC50 (PFF0160c; enzyme activity, inhibitor): < 5.00
O=C1Nc2ccc(I)cc2/C1=C/c1cc(Br)c(O)c(Br)c1 — pIC50 (ARAF; enzyme activity, inhibitor, radiometric): 7.81
Nc1nc(N)c(N=Nc2ccccc2[N+](=O)[O-])c(N)n1 — pIC50 (PPO3; enzyme activity, inhibitor, absorbance): 4.47
COC(=O)[C@H]1Cc2c([nH]c3ccccc23)[C@@H](c2ccc(OC)c(OC)c2)N1C(=O)CCl — pIC50 (PDE5A; enzyme activity, inhibitor, FP): < 5.00
Cc1ccc(C(C)C)cc1NC(=O)COC(=O)c1ccc(O)cc1O — pIC50 (PPO3; enzyme activity, inhibitor): 5.74
CC(C)(C)N1C(=O)[C@H]2Cc3c([nH]c4ccccc34)[C@H](c3cccnc3)N2C1=O — pIC50 (PDE5A; enzyme activity, inhibitor, FP): 5.32
COCCOc1nc2nc(C)cc(Nc3ccc(Cl)cc3)n2n1 — pIC50 (PFF0160c; enzyme activity, inhibitor): < 5.00
CN1CCN(c2ccc(Nc3ncc4cc(C#N)c(=O)n(C5CCCC5)c4n3)cc2)CC1 — pIC50 (Tyrosine-protein kinase TXK (TXK, Homo sapiens, UniProt P42681); enzyme activity, inhibitor): 6.19
CNCCOc1nc2nc(C)cc(Nc3ccc(C(F)(F)F)cc3)n2n1 — pIC50 (PFF0160c; enzyme activity, inhibitor): < 5.00
C[C@@H]1Cc2ccccc2N1C(=O)NCCCCN(C)[C@@H]1Cc2cccc3[nH]c(=O)n(c23)C1 — pIC50 (5-hydroxytryptamine receptor 2A (HTR2A, Homo sapiens, UniProt P28223); ligand displacement, radioligand): 5.43
CNCCc1nc2nc(C)cc(Nc3cccc(Cl)c3)n2n1 — pIC50 (PFF0160c; enzyme activity, inhibitor): < 5.00
CC(=O)Nc1ccc(N=Nc2c(N)nc(N)nc2N)cc1 — pIC50 (PPO3; enzyme activity, inhibitor, absorbance): 4.53
CC(C)C[C@H]1CC(=O)N2CCC[C@H]2C(=O)N[C@@H](CCCCCC(=O)NO)C(=O)N[C@@H](Cc2c[nH]c3ccccc23)C(=O)N1 — pIC50 (HDAC2; enzyme activity, inhibitor): 8.46
CCN1CC(=O)N2[C@H](c3ccc(OC)c(OC)c3)c3[nH]c4ccccc4c3C[C@@H]2C1=O — pIC50 (PDE5A; enzyme activity, inhibitor, FP): 5.36
CCCON(Cc1ccc(C(=O)NO)cc1)C(=O)Nc1ccc(N(C)C)cc1 — pIC50 (HDAC2; enzyme activity, inhibitor, fluorescence): 5.94
COC(=O)[C@@H]1Cc2c([nH]c3ccccc23)[C@H](c2cccnc2)N1 — pIC50 (PDE5A; enzyme activity, inhibitor, FP): < 5.00
CCCSc1nc(Sc2nnnn2C)c2nnn(C3CCCC3)c2n1 — pIC50 (KDM1A; enzyme activity, inhibitor, fluorescence): 6.38
CCOCc1nc(O)c(-c2nnc(Cc3ccc(Cl)cn3)o2)c(O)c1-c1c(OC)cccc1OC — pIC50 (Cannabinoid receptor 1 (CNR1, Homo sapiens, UniProt P21554); ligand displacement, radioligand): < 4.52
Cc1cc(Nc2cccc(Cl)c2)n2nc(CC(C)C)nc2n1 — pIC50 (PFF0160c; enzyme activity, inhibitor): < 5.00
Cc1cc(Nc2ccc(C(F)(F)F)cc2)c2ccccc2n1 — pIC50 (PFF0160c; enzyme activity, inhibitor): 6.01
CCN1C(=O)[C@H]2Cc3c([nH]c4ccccc34)[C@H](c3ccc(OC)c(OC)c3)N2C1=O — pIC50 (PDE5A; enzyme activity, inhibitor, FP): 5.15
Cc1[nH]ncc1C(=O)N1CCC(C)(NC(=O)c2c[nH]c(=O)c3ccccc23)C1 (stereo not drawn) — pIC50 (Poly [ADP-ribose] polymerase 1 (PARP1, Homo sapiens, UniProt P09874); enzyme activity, inhibitor): 6.10
Cc1cc(Nc2ccc(Cl)cc2)n2nc(CN)nc2n1 — pIC50 (PFF0160c; enzyme activity, inhibitor): < 5.00
CCC[C@H](NC(=O)C1CN(C)C1)c1ncc(-c2cc3ccccc3nc2OC)[nH]1 — pIC50 (HDAC2; enzyme activity, inhibitor, fluorescence): 6.12
C#CCSc1nc(Sc2nnnn2-c2ccccc2)c2nnn(Cc3cccc(Cl)c3)c2n1 — pIC50 (KDM1A; enzyme activity, inhibitor, fluorescence): 7.13
CN(C)CCOc1ccc(-c2nc(-c3ccncc3)c(-c3ccc4c(c3)CC/C4=N\O)[nH]2)cc1 — pIC50 (ARAF; enzyme activity, inhibitor; lysate): < 5.00
Cc1cc(Nc2cccc(Cl)c2)n2nc(OCCN(C)C)nc2n1 — pIC50 (PFF0160c; enzyme activity, inhibitor): < 5.00
O=C(Nc1ccn(Cc2ccc(O)cc2C(F)(F)F)n1)c1c(F)cccc1F — pIC50 (Sodium channel protein type 9 subunit alpha (SCN9A, Homo sapiens, UniProt Q15858); ion current, inhibitor): < 5.00
COc1ccc([C@@H]2c3[nH]c4ccccc4c3C[C@H]3C(=O)N(c4ccc(Cl)cc4)C(=O)N23)cc1OC — pIC50 (PDE5A; enzyme activity, inhibitor, FP): 5.27
CCCCC[C@H](O)/C=C/[C@H]1[C@@H]2CO[C@@H](C2)[C@@H]1C/C=C\CCCC(=O)O — pIC50 (Thromboxane A2 receptor (TBXA2R, Homo sapiens, UniProt P21731); ligand displacement, radioligand): 7.89
